These results are taken from ChEMBL document CHEMBL2429860, “4-Phenyl-3,4-dihydroquinolone derivatives from Aspergillus nidulans MA-143, an endophytic fungus isolated from the mangrove plant Rhizophora stylosa” (J Nat Prod, 2013).

Data set [1] is described as follows: Toxicity in brine shrimp. In kind it is organism-based. Particulars: artemia salina, in vivo; read-out: LD50 (the source's name). The procedure, abridged: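 Lethality test using brine shrimp (Artemia salina).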
The subject of another data set is K562. Kind of data set: Cytotoxicity against human K562 cells. In kind it is functional, cell-based.
A further data set relates to HL-60. Kind of data set: Cytotoxicity against human HL60 cells. Format: functional, cell-based.
For the next data set, the system named is MDA-MB-231. Briefly: Cytotoxicity against human MDA-MB-231 cells. In kind it is functional, cell-based.
A further data set has as its system Bel-7402. Kind of data set: Cytotoxicity against human Bel7402 cells. Format: functional, cell-based.
In a further data set the test system is Escherichia coli. Briefly: Antibacterial activity against Escherichia coli by well diffusion method. Format: functional, organism-based. The method in brief:
(§1)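 Agar well diffusion test run against E. coli and S. aureus, with chloromycetin as the positive control.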

For a further data set, the system named is Staphylococcus aureus. Briefly: Antibacterial activity against Staphylococcus aureus by well diffusion method. Format: functional, organism-based. The method in brief: as §1

Active and inactive are the calls of the source. No cut-off for these calls is given here.

Take `CO[C@@H]1C(=O)Nc2ccc(/C=C/[C@@]3(C)CC[C@H](C(C)(C)O)O3)c(O)c2[C@@]1(O)c1ccccc1`: the LC50 in data set [1] is 7.1 µM. In addition, the outcome with K562, with HL-60, in the data set with MDA-MB-231, in the data set on Bel-7402, in the data set with Escherichia coli and with Staphylococcus aureus was inactive.
As to `C=C(C)[C@H]1CC[C@](C)(/C=C/c2ccc3c(c2O)[C@@](O)(c2ccccc2)[C@H](OC)C(=O)N3)O1`, the outcome with K562, in the data set with HL-60, with MDA-MB-231, in the data set on Bel-7402, in the data set on Escherichia coli and in the data set with Staphylococcus aureus was inactive.
In the case of `CO[C@@H]1C(=O)Nc2ccc(O)cc2[C@@]1(O)c1ccccc1`, the result in the data set on K562, in the data set with HL-60, in the data set with MDA-MB-231, with Bel-7402, in the data set with Escherichia coli and in the data set on Staphylococcus aureus was inactive.
As to `CO[C@@H]1C(=O)Nc2ccccc2[C@@]1(O)c1ccccc1`, the result in the data set on K562, in the data set on HL-60, in the data set on MDA-MB-231, in the data set on Bel-7402, in the data set with Escherichia coli and in the data set with Staphylococcus aureus was inactive.
On to `CO[C@@H]1C(=O)Nc2ccc(CC=C(C)C)c(O)c2[C@@]1(O)c1ccccc1`, for which, in data set [1], the LC50 amounted to 4.5 µM. The result in the data set with K562, in the data set with HL-60, in the data set with MDA-MB-231, in the data set with Bel-7402, with Escherichia coli and with Staphylococcus aureus was inactive.
Consider `CO[C@@H]1C(=O)Nc2ccc(/C=C/[C@]3(C)CCC(=O)[C@@H](C)C3)c(O)c2[C@@]1(O)c1ccccc1` [AFLAQUINOLONE A], for which the LC50 in data set [1] was determined as 5.5 µM.
With `O=C1Nc2ccccc2[C@@](O)(c2ccc(O)cc2)[C@@H]1O`, the outcome with K562, with HL-60, with MDA-MB-231, in the data set with Bel-7402, with Escherichia coli and with Staphylococcus aureus was inactive.
